The list is not random: actives were taken first. Their share in the collection is about 4%.
Yeast growth inh – yeast BB579 growth reduction in restrictive medium | S. cerevisiae BB579 growth, OD615, 48 h | inhibition, % at 10 µM | actives 0.51% (n = 140,000) | AID 804;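 active = inhibition above a set limit, 3 SD over the mean compound inhibition, cut at about 44% in these data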
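Test system: S. cerevisiae DeaD strain BB579 yeast; Medium: restrictive CSMM-D medium; Compound: one dose, 10 µM compound with 0.25% DMSO; Incubation: 4 h cell preincubation, 48 h compound exposure, 30 °C humidified; Signal: OD at 615 nm; Benchmarks: amphotericin B at 10 µg/mL as positive control.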
Insulin prom inh – TRM-6 insulin promoter activity inhibition; TRM-6 cells, insulin promoter-eGFP reporter, imaging; reporter expression induced with tamoxifen; inhibition, % at 2 µM; actives 0.9% (n = 130,000);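 active = inhibition above the mean plus 3 SD, with well images judged a real hit on visual review, cut at about 60% in these data, passing the limit was not always enough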
Measles CPE – protection of cells from measles virus. Measles virus-infected cells, CPE protection, absorbance. protection (pct of control), % at 4 µM. actives 1.5% (n = 140,000). AID 841; in the data active = protection mostly above about 24%, no sharp cut-off; inactive = mostly below about 26%
RAM inhibit – blocks the yeast RAM network. S. cerevisiae dse1pr::URA3 reporter, 5-FOA growth OD615, 2 d; analog-sensitive cbk1-as2 kinase mutant strain. inhibition, % at 50 µM. actives 1.8% (n = 190,000);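 active = inhibition above a set limit, 3 SD over mean compound inhibition, cut at about 8.4% in these data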;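 also: 0% = DMSO-only wells with no growth and 100% = 10 µM 1-NA-PP1 full growth; inhibition rescues growth on 5-FOA so higher OD means more RAM inhibition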
MDM2 E3 inh – inhibitors of human Mdm2 E3 ubiquitin ligase; cell-based MDM2 ubiquitination luciferase reporter, 2 h; 0 = plate control, 100 = twice control, blank-subtracted; signal enhancement, % at 5 µM; actives 0.11% (n = 210,000); AID 1230;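 active = signal enhancement of 30% or more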;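 also: luminescence tracks abundance of the self-degrading MDM2-luciferase fusion protein; higher signal means inhibition of MDM2 E3 ligase activity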
Target sequence (Q00987 whole entry, looked up, the tested form may be a part): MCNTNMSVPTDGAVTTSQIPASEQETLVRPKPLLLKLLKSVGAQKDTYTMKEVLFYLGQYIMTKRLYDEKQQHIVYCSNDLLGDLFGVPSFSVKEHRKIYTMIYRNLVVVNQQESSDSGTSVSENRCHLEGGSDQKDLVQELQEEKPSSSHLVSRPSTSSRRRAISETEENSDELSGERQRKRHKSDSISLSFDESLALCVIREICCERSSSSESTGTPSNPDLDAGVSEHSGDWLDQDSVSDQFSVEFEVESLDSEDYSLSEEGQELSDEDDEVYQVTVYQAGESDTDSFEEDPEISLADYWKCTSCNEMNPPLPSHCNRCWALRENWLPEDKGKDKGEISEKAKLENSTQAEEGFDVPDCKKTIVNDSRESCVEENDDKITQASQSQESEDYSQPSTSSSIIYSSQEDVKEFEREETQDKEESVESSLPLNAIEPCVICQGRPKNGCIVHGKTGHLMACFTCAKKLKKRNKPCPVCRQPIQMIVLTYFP
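Assay system: mammalian cells stably expressing self-ubiquitinating, self-degrading MDM2 E3–luciferase fusion. Quantity: 2000 cells in each well. Medium: DMEM culture medium. Compound dosing: single-point 5 µM. Timing: cell settling 4 h, compound treatment 2 h, both 37 °C. Technique: luciferase luminescence. Read-out basis: percent signal gain over controls, blank-subtracted. Benchmarks: plate controls and plate blanks.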
Yeast lifespan up – yeast lifespan extension | inhibition of the nicotinamide effect, % at 10 µM | actives 0.68% (n = 130,000) | S. cerevisiae growth with nicotinamide, OD615; deaD strain in restrictive glucose medium | AID 775;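 active = inhibition above a set limit, placed 3 SD over the median of all compounds, cut at about 26% in these data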;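 also: 0% = nicotinamide-treated wells and 100% = cells grown without nicotinamide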
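Material: Modified budding yeast, DeaD strain | Medium: Restrictive glucose medium | Probe or stimulus: 1.5 mM nicotinamide | Dosing: Single dose 10 µM compound, 0.25% DMSO | Times: 48 h at 30 °C | Technique: OD615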
* marks the source's active call; other numbers are inactive results; ? = inconclusive; / = no result shown.

SMILES | Yeast growth inh | Insulin prom inh | Measles CPE | RAM inhibit | MDM2 E3 inh | Yeast lifespan up
CC(C)Cn1c(-c2cccs2)nc2nc3ccccc3nc21 | -31 | / | 19 | 0 | -14 | -20
COc1ccc(CCNC(=O)C2CCN(S(=O)(=O)c3c(C)noc3C)CC2)cc1OC | -18 | 66* | 8 | -1 | -5 | -19
O=C(O)/C=C/C(=O)Nc1ccc(-c2ccccc2)cc1 | / | / | / | 5 | -19 | /
O=C(NNS(=O)(=O)c1ccccc1)C(O)(c1ccccc1)c1ccccc1 | 1 | -31 | 63* | 3 | -10 | 1
Cc1cc(N2C(=O)C(O)=C(C(=O)c3cccs3)C2c2cccc(O)c2)no1 (stereo not given) | -26 | 19 | 19 | 1 | -9 | -9
CCOC(=O)c1nn(-c2ccc(C)cc2)c2nc(Nc3ccccc3)cc(=O)n12 | -49 | 21 | 9 | 6 | -4 | -7
Cc1ccc(NC(=O)CN(C)S(=O)(=O)c2cccs2)cc1F | -5 | 74* | 13 | 0 | -26 | -6
Cc1ccccc1C(=O)N/N=C/c1ccc([N+](=O)[O-])s1 | -17 | -427 | 44* | 1 | -5 | -4
CCc1ccc(CN(C)C(=O)c2cc(COc3c(F)cccc3F)on2)cc1 | / | / | / | 9.4* | -6 | /
CC1CCN(C(=O)c2ccc(-n3cnnn3)cc2)CC1 | -13 | -346 | 40* | 3 | 6 | /
Cc1ccc(O)c(-c2cc(-c3ccccc3C)[nH]n2)c1 | 99* | ? | 4 | 5 | -21 | -14
Cc1ccc(C)c(-n2c(-c3csc(C)c3C)n[nH]c2=S)c1 | -12 | -15 | 7 | 2 | -9 | 3
O=C1CCCN2N=C(SCC(=O)N3N=C(c4ccc(Br)cc4)CC3c3ccc(F)cc3)SC2=N1 (stereo not given) | / | -90 | / | 11* | 4 | /
CC(C)NC(=O)C(Sc1ccccc1)c1ccccc1 (stereo not given) | -74 | -24 | 30* | 0 | / | 1
Clc1c(-c2nnc3n2CCCCC3)sc2ccccc12 | -61 | -55 | 3 | 0 | -14 | 2
CCOC(=O)Cc1csc(NS(=O)(=O)c2ccc(OC)cc2)n1 | / | / | / | -1 | -4 | /
COc1cc(OC)c(C(=O)OC(C)C(=O)Nc2cccc(C(F)(F)F)c2)cc1OC (stereo not given) | -33 | 18 | 28 | 2 | -3 | -5
Cc1ccc2cc3c(N)c(C(=O)Nc4c(C)[nH]c(=O)[nH]c4=O)sc3nc2c1 | -22 | / | 8 | 9.5* | -10 | 2
COC(=O)c1[nH]c2ccc(F)cc2c1NS(=O)(=O)c1ccc(F)c(C)c1 | -66 | -7 | 23 | 10* | -1 | 7
Cc1ccc(/C=C/C(=O)C2C(=O)c3ccccc3C2=O)cc1 | -20 | / | 1 | 3 | -17 | 42*
COc1ccc([N+](=O)[O-])cc1NC(=O)c1cn(-c2ccc(C)c(C)c2)c(=O)c2ccccc12 | -6 | -26 | 8 | 5 | -10 | 4
CC(C)C(=O)Nc1cccc(NC(=O)CCN2C(=O)c3ccccc3S2(=O)=O)c1 | -32 | -55 | 2 | 0 | -14 | 0
Cc1cc(Cl)ccc1Oc1ncc(-c2ccc(Cl)cc2)cn1 | -41 | -59 | 4 | 11* | 14 | -2
COc1ccc(C(=O)/C=C/c2ccc(OC3CSC3)cc2)cc1OC | -19 | -19 | 3 | 8.6* | -4 | -7
CCOC(=O)c1c(C)[nH]c(N=Nc2ccc(C)cc2C)c1C | -13 | 6 | 21 | 6 | -22 | -13
SMILES | Yeast growth inh | Insulin prom inh | Measles CPE | RAM inhibit | MDM2 E3 inh | Yeast lifespan up
CCCc1n(CC)c2ccccc2[n+]1CC(O)COC1CCCCC1 (stereo not given) | / | -29 | / | 1 | -26 | /
COCCN1CC(=O)N(c2cccc(C)c2C)C(c2ccc(Cl)cc2)C1=O (stereo not given) | -45 | / | 14 | -1 | -10 | -4
O=C(CCSc1ccc(Cl)cc1)N1CCCCCC1 | -14 | -37 | 31* | 1 | -13 | -2
O=C(CN1CCN(CC(=O)Nc2ccccc2C(F)(F)F)CC1)Nc1ccccc1F | -37 | 85* | 9 | 3 | -10 | -2
C=CCc1cc(Cl)ccc1OCCOCCNC(C)CC (stereo not given) | / | / | / | 1 | -1 | /
CC(=O)Nc1ccc(NC(=O)C(Sc2ccccc2)c2ccccc2)cc1 (stereo not given) | / | / | / | / | -1 | /
COCc1cc(C)nc(SCC(=O)Oc2ccccc2)c1C#N | / | / | / | 9.1* | -12 | /
Cc1ccc(C)c(NC(=O)COC(=O)CCC(=O)c2cccs2)c1 | / | / | / | 8 | -9 | /
COc1cc(OC)c(-c2c3cc(O)c(=O)cc-3oc3cc(O)c(O)cc23)cc1OC | 4 | -150 | / | 10* | -18 | 9
CCCSc1nc(C)cc(C)c1C(N)=O | -2 | -8 | 7 | 0 | -25 | -20
O=C1CCCN1CCC1CCN(C2CC(=O)N(c3ccc(Cl)cc3)C2=O)CC1 (stereo not given) | -11 | 22 | 7 | 2 | -21 | -4
COc1ccc(CNC(=O)Cn2cncn2)cc1OC | / | 89* | / | 0 | -5 | /
Oc1ccc2ccccc2c1/C=N/c1nc2c(s1)CCCC2 | -21 | 35 | 2 | 6 | -9 | 33*
COc1ccc(C(=O)COC(=O)CCn2nnc(-c3cccs3)n2)cc1 | -25 | -19 | 2 | 2 | -12 | -15
O=C1NC(=O)/C(=C\c2ccsc2)N1 | / | 72* | / | 2 | -10 | /
COc1cccc(/C=C2\Oc3cc(OC(=O)N4CCOCC4)ccc3C2=O)c1 | / | / | / | / | -1 | /
COc1ccc(-n2nnnc2/C=C/Nc2cc(C(F)(F)F)ccc2OC)cc1 | / | / | / | / | -5 | /
c1ccc(CCn2c3ccccc3c3nnc(SCc4ccc5nonc5c4)nc32)cc1 | -72 | 17 | 24* | 4 | -3 | -7
Cc1cc(C)n(-c2ccc(C(=O)Nc3ccc4c(c3)OCO4)cc2)n1 | -7 | 25 | 3 | 1 | -24 | -14
COc1ccc(CCNC(=O)C2CC2)cc1OC | -30 | / | 46* | 2 | -6 | -20
Cc1nc(Nc2ccc3c(c2)OCO3)c2oc3ccccc3c2n1 | -58 | 82* | 16 | 1 | 16 | -14
COc1ccccc1C(=O)Nc1ccc2c(c1)nc(CN1CCCCC1)n2C | / | / | / | 1 | -5 | /
COc1ccc(OCC(O)Cn2cnc(-c3ccc(Br)cc3)c2)cc1 (stereo not given) | -25 | 12 | 4 | 4 | -5 | /
Cc1cccc(NC(=S)NCC(c2cccnc2)N(C)C)c1 (stereo not given) | -16 | / | 3 | 1 | -7 | 8
Cn1c(=O)c2c(nc(SCCN3CCCCC3)n2Cc2ccccc2)n(C)c1=O | -2 | / | 76* | 1 | 19 | -2
COc1ccc(C(=O)/C=C/N2CCCCC2)cc1OC | 53* | 23 | 4 | 3 | -12 | -6

High-throughput results: PubChem BioAssay, several laboratories
